Among the data in the RNAGym collection of RNA variant scans (doi:10.1126/science.aae0568) are yeast fitness values, retold here.

Variants at the floor of the assay were thinned out.

First the molecules themselves.
B1: tRNA (parent)
chain: GUUCCGUUGGCGUAAUGGUAACGCGUCUCCCUCCUAAGGAGAAGACUGCGGGUUCGAGUCCCGUACGGAACG

The series covers variants of B1. In words: yeast fitness relative to wild type (ratio to wild type); higher = fitter; tRNA-Arg(CCU), competitive growth, 37 C, YPD. The method in brief: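 Changes in genotype frequencies gave Darwinian fitness relative to wild type. Frequencies were read by 100-nucleotide paired-end sequencing of gene amplicons before and after pooled Saccharomyces cerevisiae strains, carrying tRNA-Arg(CCU) gene variants at the native locus, were competed in YPD at 37°C for 24 hours in six replicates. A genotype was kept only with ≥ 100 starting reads, and estimates < 0.5 were set to 0.5.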
Turning to GUUCCGUUGGCGUAAUGGUUACGCAUCUCCCUCCUAAGGAGAAGACUGCGGGUUCGAGUCCCGUACGGCACG [A20U G25A A69C], the yeast fitness was 0.963.
Take GUUCCGUUGGCGUAAUGGUUACGCGUCUCCCUCCUAAAGAGAAGACUGAGGGUUCGAGUGCCGUACGGAACG [A20U G38A C49A C60G]: the yeast fitness was ≤ 0.5.
On to GUUCCGUUGGCGUAAUGGUUACGCGUCUCCCUCCUAAGGAGAAGACUGGGGGUCCGAGUCCCGUACGGAACG [A20U C49G U54C], for which the yeast fitness was ≤ 0.5.
Turning to GUUCCGUUGGCGUAAUGGUUACGCGUCUCCCUCCUAAGGAGAAGAUUGCGGGUUCGAGUCCCAUACGGAACG [A20U C46U G63A], the yeast fitness amounted to 0.777.
In the case of GUUCCGUUGGCGUAAUGGUUACCCGUCUCCCUCCUAAGGAGAAGUCUGCGGGUUCGAAUCCCGUACGGACCG [A20U G23C A45U G58A A70C], the yeast fitness is ≤ 0.5.
With GUUCCGUUGGCGUAAUGGUUACACGUCCCCUUCCUAAGAAGAAGACUGCGGGUUCAAGUCCCGUACGGAACG [A20U G23A U28C C31U G39A G56A] the figure was ≤ 0.5; with GUUCCGUUGGCGUAAUGGUUACGCGUCUCCCUCCUAAGGAGAAGAUUGCGGGUUCGAGUACCGUACGGAACG [A20U C46U C60A], 0.566; with GUUCCGUUGGCGUAAUGGUUACGCGUCUCCCUCCUAAGGAGAAGACUGCGGGUUGGAGUCCUGUACGGAACG [A20U C55G C62U], 0.508.
In the case of GUUCCGUUGGCGUAAUGGUUACGCGUCUCCCUCGUAAGGAGGUGACUGCGGGUUCGAGUCCCGUACAGAACG [A20U C34G A42G A43U G67A], the yeast fitness is ≤ 0.5.
For GUUCCGUUGGCGUAAUGGUUACGCAUCUCCCUCCUAAGGAGAAGACUGCGGGUUCGAGUCCCGUAUGGAACG [A20U G25A C66U], the yeast fitness is 0.761.
With GUUCCGUUGGCGUAAUGGUUACGCGUCUCCCUCCUAAAGAGAAGACUGCGGGUUUGAGUCCCGUGCGGAACG [A20U G38A C55U A65G] the figure was ≤ 0.5; with GUUCCGUUGGCGUAAUGGUUACGCGUCUCCCUCGUCAGGAGAAGACUGCGGGUUUGAGUCCCGUUCGGAACG [A20U C34G A36C C55U A65U], ≤ 0.5.
GUUCCGUUGGCGUAAUGGUUACGCGUCUCCCUCGUAAGGAGGUGACUGCGGGUUCGAGUCCCGUGCGGAACG [A20U C34G A42G A43U A65G]: the yeast fitness came out at 0.573.
Turning to GUUCCGUUGGCGUAAUGGUUACGCGUCUCCCUCGUAACGAGAAGACUGCCGGUUCGAGUACCGUACGGACCG [A20U C34G G38C G50C C60A A70C], the yeast fitness was ≤ 0.5.
Then GUUCCGUUGGCGUAAUGGUUACGCGUCUCCCUCCUAAGGAGAAGAGUGCGGGUUCGAGUCCCGUACGGAACG [A20U C46G], with 1.07.
As for GUUCCGUUGGCGUAAUGGUUACGCGUCUCCCUCCUAAGGAGAAGACUGCGGGUUCGAGUCGCGUUCGGAACG [A20U C61G A65U], the yeast fitness is ≤ 0.5.
Regarding GUUCCGUUGGCGUAAUGGUUACGCGUCUCCCUCCUAAGGAGAAAACUGCGGGUUCGAGUCCCGUACGGAACG [A20U G44A], the yeast fitness stood at 0.662.
Regarding GUUCCGUUGGCGUAAUGGUUACGCGUCUCCCUCCUAACGAGAAGACUGCGGGUUCGAGUCCCGUGUGGAACG [A20U G38C A65G C66U], the yeast fitness is ≤ 0.5.
Then GUUCCGUUGGCGUAAUGGUUACGCGUCUCCCUCGUAAGGAGAAGACUCCGGGUUCGAGCCUCGUACGGAACG [A20U C34G G48C U59C C61U], with 0.791; and GUUCCGUUGGCGUAAUGGUUACGCGUCUCCCUCGUAGGGAGAAGACUGCGGGUUCGAGUCCCGUACGGAACG [A20U C34G A37G], with ≤ 0.5; and GUUCCGUUGGCGUAAUGGUUACGCGUCUCCCUCCUAAGCAGAAGACUCCGGCAUCGAGUCCCGUACGGAACG [A20U G39C G48C G52C U53A], with ≤ 0.5.
On to GUUCCGUUGGCGUAAUGGUUACGCGUCUCCCUCCUAAGGAGAAGAUUGCGGGUUCGAGUCCCGUACGGAUCG [A20U C46U A70U], for which the yeast fitness was 0.79.
As to GUUCCGUUGGCGUAAUGGUUACGCCUCUCCCUCCUAAGGAGAAGACUGCGGGUUCGAGUGCCGUACGGAACG [A20U G25C C60G], the yeast fitness is 0.676.
For GUUCCGUUGGCGUAAUGGUUACACGUUUCCCUCCUAAGGAGAAGACUGCGGGUUCGAGUCCCGUGCGCAACG [A20U G23A C27U A65G G68C], the yeast fitness was ≤ 0.5.
As for GUUCCGUUGGCGUAAUGGUUACGCGUCUCCCUCCUAAGGAGAAGACUGCGGGUUCGAGUCCUGUACGGAUCG [A20U C62U A70U], the yeast fitness worked out at 0.65.
With GUUCCGUUGGCGUAAUGGUUACGCGUCUCCCUCCUAAGGAGAAGACUGUGGGUUCGAGUCCCGUACGGUACG [A20U C49U A69U], the yeast fitness came out at 0.683.
With GUUCCGUUGGCGUAAUGGUUACGCGUCUCCCUCCUAAGGAGAAGACUGUGGGUUCGAGUCCCGUACAGAACG [A20U C49U G67A], the yeast fitness was 0.585.
For the variant GUUCCGUUGGCGUAAUGGUUACGCGUCUCCCUCCUAAGGAGAAGACUGAGGAUUCGAGUCUCGUACGGAACG [A20U C49A G52A C61U], the yeast fitness is ≤ 0.5.
With GUUCCGUUGGCGUAAUGGUUACGCGUCUCCCUCAUAAGGAGAAGACUGCGGGUUCGAGACCCGUACGGAACG [A20U C34A U59A] the figure was 0.538.
With GUUCCGUUGGCGUAAUGGUUACGCGUCUCCCUCCUAAAGAGAAGACUGCGGGUUCGAGUCCCGUACGGAACG [A20U G38A], the yeast fitness was found to be 0.69.
With GUUCCGUUGGCGUAAUGGUUACGCGUCUCCCUCCUAACGAGAAGACUGCGGGUUCGAGUCCCGUACGGAACG [A20U G38C] the figure was 0.775; with GUUCCGUUGGCGUAAUGGUUACGCGUCUCCCUCCUAACGAGAAGACUGCGGGUUCGAGUCGCGUACGGGACG [A20U G38C C61G A69G], ≤ 0.5.
Then GUUCCGUUGGCGUAAUGGUUACGCGUCUCCCUCCUAAGAAGAAGACUGCGAGUGCGAGUCCCGUCCGGACCG [A20U G39A G51A U54G A65C A70C], with 0.554; and GUUCCGUUGGCGUAAUGGUUACGCGUCUCCCUCUUAAGGUGAAGACUGCGGGUUCGAGUCCCGUACGGAACG [A20U C34U A40U], with ≤ 0.5.
Consider GUUCCGUUGGCGUAAUGGUUACGCGUCUCCCUCCUAAGGAGAAGACUGCGGGUUGGAGUCCCGUACGGAACG [A20U C55G], for which the yeast fitness came to 0.669.
With GUUCCGUUGGCGUAAUGGUUACGCGUCUCCCUCCUAAGGAGAAGACUGCGGGUUUGAGUCCCGUACGGAACG [A20U C55U] the figure was 0.76; with GUUCCGUUGGCGUAAUGGUUACGCGUCUCCCUCGUAAGGAGGUGACUGCGGGUUCGAGUCCCAUGCGGAACG [A20U C34G A42G A43U G63A A65G], ≤ 0.5.
